HSF1 activator – increases HSF-1 driven luciferase reporter signal; AID 504408; 300,000 tested, 1.7% active; NIH3T3-HGL HSF-1 luciferase reporter, MG132, 8 h; 100% = twice DMSO control signal; activation, % at 9 µM;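 active means mean replicate activation of at least 50% with a set share of replicates each reaching 50%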;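 further: 0% = median of the neutral control wells and 100% = twice that signal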
PvdQ inh – blocks Pseudomonas aeruginosa PvdQ acylase activity | AID 488965 | 340,000 tested, 0.063% active | purified PvdQ acylase, fluorescence plate reader | inhibition, % at 10 µM; in the data active means inhibition above about 30%, passing the limit was not always enough;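 further: 0% = vehicle neutral wells and 100% = reference inhibitor wells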
PfHsp90 yeast 2 – inhibits growth of yeast expressing Plasmodium falciparum Hsp90; 310,000 tested, 0.32% active; S. cerevisiae expressing PfHsp90, BacTiter-Glo ATP, 48 h; yeast lacking PDR1 and PDR3 efflux regulators; inhibition, % at 9.4 µM;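 active means every replicate shows inhibition above about 80%, whatever the replicate mean, limit read from the data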;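 further: 0% = DMSO neutral controls and 100% = 20 µM radicicol positive controls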
T cruzi repl – T. cruzi replication inhibition. T. cruzi beta-gal in NIH3T3, luminescence, 90 h. 300,000 tested, 1.4% active. inhibition, % (test concentration not listed). AID 1885;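 active means mean inhibition across valid replicates above about 55%, limit read from the data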;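 further: signal also drops with host cell toxicity which is not excluded here; 0% = plate median of DMSO wells and 100% = zero luminescence signal; higher percent means less beta-gal luminescence so fewer parasites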
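assay system = mouse NIH/3T3 fibroblasts infected with β-gal-expressing T. cruzi Tulahuen C4 | input = 5,000 NIH/3T3 host cells per well | buffer or medium = DMEM plus 2% FBS | timing = 3 h host attachment, then at least 90 h co-culture | measured by = GalScreen luminescence, 60 min | evaluation = luminescence reflecting intracellular parasite burden, expressed as percent inhibition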
Glyco luc inh – blocks N-linked glycosylation in D54 reporter cells; 360,000 tested, 0.23% active; reporter increase, % at 12.5 µM; AID 588692; D54 ERlucT glycosylation luciferase reporter, 24 h; percent of 100 nM tunicamycin response;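 active means mean luciferase reporter signal, scaled so untreated is 0 and the glycosylation-blocking control 100, at or above a set limit in every replicate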;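 further: luciferase carries N-glycosylation sites so blocking glycosylation raises the light; 0% = median of neutral control wells and 100% = median of 100 nM tunicamycin wells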
CaV13 FRET inh – Primary screen for inhibitors of IQ motif and Ca2+-dependent inactivation inhibitor domain binding in CACNA1D, Förster resonance energy transfer in living cells, … | HEK cells, CFP/YFP FRET ICDI-IQ, plate reader, 10 min; percent FRET-ratio fall versus neutral wells | inhibition, % at 12.3 µM | 340,000 tested, 0.098% active | AID 743397;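 active means mean replicate inhibition of at least 30% and at least 1% of replicates passing that level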;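 further: 0% = median of the neutral control wells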
An asterisk follows results filed as active; ? = inconclusive; . = not tested or not shown. An excerpt weighted towards active compounds, which were near 3% of everything screened.

SMILES | HSF1 activator | PvdQ inh | PfHsp90 yeast 2 | T cruzi repl | Glyco luc inh | CaV13 FRET inh
CC(=O)N1C[C@H]2CON(C)[C@H]2C[C@H]1c1ccc(-c2cccnc2)cc1 | . | . | . | . | 4 | -7
Cc1cc(C)nc(/N=C(\N)Nc2ccc(OCc3ccccc3)cc2)n1 | -4 | -3 | -1 | 45 | 48* | -4
CC(=O)c1ccc(OCC(O)CN2CCN(CC(O)COc3ccc(C(C)=O)cc3)CC2)cc1 (centres undefined) | -8 | -10 | -8 | -11 | 0 | .
COCc1c(C(=O)NCCc2ccc(OC(F)F)cc2)oc2ccccc12 | . | -12 | -60 | . | -3 | -3
Cc1nn(Cc2cccc(Oc3ccccc3)c2)c(C)c1NC(=O)NC12CC3CC(CC(C3)C1)C2 | 31 | 3 | -6 | 57* | -5 | -5
C[C@H]1CCCCO[C@@H](CN(C)CC2CC2)[C@@H](C)CN([C@@H](C)CO)C(=O)c2cc(NS(=O)(=O)c3ccccc3)ccc2O1 | . | . | . | . | . | -6
O=C(Nc1nccs1)c1ccc(-c2ccc(Cl)cc2)o1 | 57* | 9 | -12 | 13 | -6 | -2
Cc1cc(NC2CCCC2)n2nc(C)c(-c3ccccc3)c2n1 | 52* | -7 | 11 | 60* | 3 | -4
COc1ccc(CCN(C)CCC(=O)Nc2ccc(C)cc2)cc1OC | 16 | -5 | 1 | 59* | -2 | -4
CCCCN(CCCC)S(=O)(=O)c1ccc(NC(=O)c2ccc([N+](=O)[O-])cc2Cl)cc1 | 17 | -1 | -6 | 79* | -17 | -5
COc1ccccc1NC(=O)OC[C@@H]1CSCCS(=O)(=O)N1 | . | . | . | . | . | -5
N#C/C(=C\c1ccco1)C(=O)Nc1cccc2ncccc12 | 8 | -4 | -11 | -17 | 1 | 41*
CCC(C)NS(=O)(=O)c1ccc(OC)c(Cl)c1Cl (centres undefined) | -4 | 35* | 1 | 5 | -1 | -5
CN1CCN(C(=O)c2ccccc2Nc2ccc(SC(F)F)cc2)CC1 | 8 | -17 | -26 | -6 | 0 | -1
O=C(OCC(=O)N1CCc2ccccc21)c1ccccc1 | 68* | -14 | 9 | -1 | 0 | .
CSc1nc2c(=O)[nH]cnc2s1 | . | . | . | . | . | -11
COc1ccccc1-c1cnc(C(O)c2cc(C)ccc2C)[nH]1 (centres undefined) | . | . | . | . | 0 | -10
COc1ccc(O)c(/C=N/NC(=O)c2ccc(OCc3cccc(Br)c3)cc2)c1 | -8 | -6 | . | 73* | -7 | -6
COc1ccc(C(CC(=O)Nc2ccccc2OC)n2cccc2)cc1 (centres undefined) | 4 | 1 | -5 | 5 | 0 | -3
O=c1c(Cl)c(N2CCN(c3ccc(F)cc3)CC2)cnn1C12CC3CC(CC(C3)C1)C2 | 5 | -24 | 3 | 63* | -1 | -3
Cc1ccccc1CN1C(=O)CSCC1(C)C(=O)NC(C)C (centres undefined) | . | . | . | . | . | -10
Cc1ccc2nc(-c3ccc(F)cc3)c(Cc3cccc(F)c3)n2c1 | . | . | . | . | . | -9
CCCn1cnc2cc(NCc3cccc(OC)c3)ccc21 | 51* | 1 | -16 | -35 | 5 | -11
CCn1nc(C)cc1C(=O)Sc1ccc(Cl)cc1Cl | 52* | -11 | 0 | . | 7 | -5
CC(C)(C)S(=O)(=O)N1Cc2cc(CO)ccc2[C@H]1CCO | . | . | . | . | . | -6
SMILES | HSF1 activator | PvdQ inh | PfHsp90 yeast 2 | T cruzi repl | Glyco luc inh | CaV13 FRET inh
Cc1ccc(OCCOCCOc2cccc3cccnc23)c(Br)c1 | 77* | 10 | -7 | 28 | 1 | -4
COc1ccc(C2CC(=O)C(c3ccc(C(C)=O)cc3)=CN2Cc2ccccc2)cc1 (centres undefined) | . | . | . | . | . | -4
CCOC(=O)C(C)On1c(-c2ccccc2)nc2ccc([N+](=O)[O-])cc21 (centres undefined) | 37 | -4 | 19 | 12 | 3 | -5
COc1cccc(OCCNC(=O)c2cc([N+](=O)[O-])cc([N+](=O)[O-])c2)c1 | 29 | -4 | -8 | 61* | 2 | -5
COC(=O)C1=C(C)N(Cc2cccc(C(F)(F)F)c2)C(=NCc2cccc(C(F)(F)F)c2)NC1c1ccc(Cl)cc1 (centres undefined) | . | . | . | . | . | -3
CC(=O)C1=C(C)N(Cc2ccc(Cl)cc2)C(=S)NC1c1ccc(Cl)cc1 (centres undefined) | . | . | . | . | . | -2
O=C(NC1CCCCC1)C(c1ccc(C(F)(F)F)cc1)n1c(=O)c(-c2ccco2)nc2ccccc21 (centres undefined) | . | . | . | . | . | -6
CCOC(=O)C1=C(c2ccccc2)NC(=O)NC1c1cc(Br)c(O)c(OC)c1 (centres undefined) | 79* | 8 | 18 | 10 | -1 | -9
COc1cc(N)c(Br)cc1C(=O)O | 0 | 12 | 17 | -10 | 1 | -7
CCOC(=O)CNC(c1ccccc1)c1cc(Br)ccc1NC(=O)CCN1CCOCC1 (centres undefined) | 63* | -6 | . | ? | 19 | -5
O=C(NCc1cccs1)c1ccc2nc([C@@H]3O[C@H](CO)[C@H](O)[C@H](O)[C@H]3O)[nH]c2c1 | . | . | . | . | 1 | -6
O=[N+]([O-])c1ccc(/C=N/Nc2nc(N3CCCCC3)nc(N3CCCCC3)n2)o1 | 8 | -6 | . | 63* | 7 | -5
CC(=O)n1cc(C(C[N+](=O)[O-])SCCN)c2ccccc21 (centres undefined) | 59* | -2 | . | -13 | 13 | .
COc1ccc2c(c1)NC(C)(C)C=C2C | -4 | -13 | 15 | 66* | 2 | -6
Cc1[nH][nH]c(=O)c1C=NCc1cccs1 | 69* | -13 | . | -15 | 0 | -5
Cc1cc(NC(=S)N(Cc2ccc(Cl)cc2)Cc2ccc(C(=O)O)cc2)ccc1Cl | 80* | 0 | -40 | 7 | -1 | -5
Cc1ccc(C[n+]2cccc(-c3ccccc3)c2)c(C)c1 | 35 | -10 | -9 | 72* | 3 | -5
CCN1CCN(c2ccc(S(=O)(=O)N3CCCCC3)cc2NC(=O)COc2ccc(F)cc2Cl)CC1 | -14 | -13 | 7 | 64* | -9 | -3
CCCCNC(=O)C(NC(=O)Cc1cc(OC)cc(OC)c1)C(=O)c1ccccc1 (centres undefined) | . | . | . | . | . | -17
CCN1CC(CNCc2cn(-c3ccc(OC)cc3)nc2-c2ccccc2Cl)CC1=O (centres undefined) | 49 | -7 | 3 | -2 | -1 | 2
Nc1c(C(=O)NCc2ccc(F)cc2)c2nc3ccccc3nc2n1CCCN1CCOCC1 | 13 | -5 | 14 | 24 | 1 | -2
